In the EternaBench riboswitch data:

System: MS2 coat protein
Test: apparent Kd, MS2 coat protein; higher = weaker binding; RNA-MaP array; FMN 200 µM where present
Summary of the method: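 The apparent Kd is reported as the median of filtered per-cluster binding-curve fits. To get these curves, designs transcribed by stalled E. coli RNA polymerase on Illumina sequencing-chip clusters were titrated with SNAP-549-labelled MS2 coat protein from 0.7 or 1.5 nM, doubling to 3 µM. Titrations were run without and then with constant ligand in 100 mM Tris-HCl pH 7.5, 80 mM KCl, 4 mM MgCl2, BSA, DTT, yeast tRNA and Tween-20, and green signal was normalised to red-channel RNA signal and control-cluster median Fmax.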

[1] = designed as: ON switch for flavin mononucleotide, no ligand
[2] = ligand present: flavin mononucleotide, designed as: ON switch for flavin mononucleotide
[3] = designed as: OFF switch for flavin mononucleotide, no ligand
[4] = ligand present: flavin mononucleotide, designed as: OFF switch for flavin mononucleotide

Sequence	apparent Kd [1] [µM]	apparent Kd [2] [µM]	apparent Kd [3] [µM]	apparent Kd [4] [µM]
AAUGGCGUCCAAGGAUAUCCUGACCGUUAACAUGAGGAUCACCCAUGUUGCCUAAAGGCGGCAUAGGAGAAGGUGGUACUCUGU	0.0733	0.124		
AGAAACUACGAGAAGGACAUGUGGUCCUUCCAAAACAUGAGGAUCACCCAUGUAGGAUAUCGUAGUUUCAGGAUCGUGAGAUCA			0.0115	0.00461
UAUGUGUCAGGAUAUUAGUAGUAAAUAAAUAAAAUUAUUACUGAGAAGGGACAUGAGGAUCACCCAUGUGCCUC			0.0328	0.354
UUGAUAAAUUAGAAGGCGAGAUAAAAUACAAUAAACAUGAGGAUCACCCAUGUGUACCCAUGUUUUGAGGAUAUAGACAUUUAU	0.922	0.399		
UUGCGACAUGAGGAUCACCCAUGUCAGGAUAUAUUGUAGAAACUGGUUGCGACCAGGCGUAGAAGGGACAUGGC			0.0286	0.0377
GGAGCCGGCACCGAGGAUAUUCAUAUUAAAACAUGAGGAUCACCCAUGUAGCUCGAAAGAGCUUGGGAGAAGGCGGAUCGGCUCG	0.84	0.0432		
UCGGCGCGAGGAUAUGCGGUUGCUCCCUAGGGUCGGAGCGUACAUGAGGAUCACCCAUGUAGAAGGCGCGCCGC			0.0162	0.0163
AAACAAAGGUGGAAACGGGAACCACAUGAGGAUCACCCAUGUAAGGAUAUCGACCAGCGGUGCGGCGAGAAGGUACAUAGGAAC			0.0203	0.0297
GCACAUGAUACAGGAUAUGUAUUGGAAUAUAUAAUGAAUUAGAUGAAAUUGACAGAAGGGUAGACAUGAGGAUCACCCAUGUGC			0.324	0.186
AGAGUUUCGUUGUGACCCAUUCACAUGAGGAUCACCCAUGUAGAGGAUAUAAGUCACCACGGUACUUAGAAGGCUGCAGGUGUG			0.00683	0.0125
UAGUAUAAGGGCAUUAAACAUGAGGAUCACCCAUGUACGUUAGAGGAUAUGCAUUACAGUUGAGAGUAGAAGGUUAGAGAAGGG			0.0444	0.0453
GGUCCAACAUGAGGAUAUAGCACCUUAUUGGUGCUAGAAGGCGUGUCGGUAGACAUGAGGAUCACCCAUGUAUUACAUUGGACC	0.0932	0.0224		
UUUUAGAUCCGAGGAUAUACAAUCCGGAAACGGUACAUGAGGAUCACCCAUGUAGAAGGCGGAUCUACAGGUACUAAAGUAUUU			0.01	0.00884
CCGAAACCUCAGAAGGACCACAUGAGGAUCACCCAUGUCAAGCAAAACGGUAGGAUAUGAGGGAAAAGUCAAUAUACCCGACAG	0.0113	0.0049		
CUGAGCAAUGUAGGAUAUCGACUGGAAUACAGUCGAGAAGGACAUGAGGAUCACCCAUGUAAAUGAGUGAAUAAUAAAGCUCAG			0.735	0.345
UUGAUAUUGUAAGGAUAUACUCUGUGAUGAAGAGUAGAAGGUACUUACAUGAGGAUCACCCAUGUUUAACGAGAUACUAAUCGU	0.0489	0.02		
CUAUGUUAGCAGGAUAUGCCAUUAUUCCUUUUCGCAGAAGGGCUUACAUGAGGAUCACCCAUGUUACAUUUCUU			0.0124	0.0175
AAAACAUGAGGAUCACCCAUGUUUAGAUCGGUCGAUUGAGGUGAGGAUAUACUAAGUUAAGGCUGGUAGAAGGCACUGGGUACA	0.062	0.0436		
UUAUAUAGGUAGGAUAUCGAUUUUAAUUAUUUUCGAGAAGGGUCAACAUGAGGAUCACCCAUGUCAGCAUGUAU			0.0587	0.0491
GGGUACAUCGGAGGAUAUCAUGUAAAUACAUGAGGAUCACCCAUGUCGAUGGAGAAAUCGGAGAUUGAGAAGGCCGAUGUACCG	0.0169	0.0071		
GGCUUAAACACAGGAUAUGGCCUUAGAGUGAGGCCAGAAGGGUGAAGUUCUCAUACAUGAGGAUCACCCAUGUCAAGGAGGCUA	0.857	0.201		

Sequence	apparent Kd [1] [µM]	apparent Kd [2] [µM]	apparent Kd [3] [µM]	apparent Kd [4] [µM]
UCUUAUCUAGGAUAUCCACCUCCUCACAUGAGGAUCACCCAUGUGCAGAACAACGGUCUCGGAGAAGGAGGUAUUG			0.0259	0.0253
UCCUAACCGUAGAAGGGUGACAUGAGGAUCACCCAUGUGCAGCAGCCGUGAACGGCCAUGCUGCCACAGGAUAUACGGAGGAGU	0.0261	0.0551		
UAGCUCUCGGCAGGAUAUCCUGCAUAAUGUCGAGUCCGCGCCCGGACAUGAGGAUCACCCAUGUAGGAGAAGGGCCCACGGGCG			0.028	0.0323
AAUUUACAUGAGGAUCACCCAUGUGAGGAUAUAUAUAUAUGUUUGUUAUUGCGUGUGUGUAGAAGGCGCGUGAU			0.0176	0.0163
CCACUCGAGCAGAAGGCAAUGAGGGUUAUACAUUGAGGAUAUGCUACGUAUGUGGUACAUGAGGAUCACCCAUGUAGCCUAUCU	0.389	0.0213		
UGGUACUACGGAGGAUAUGGGAAGAUACAUGAGGAUCACCCAUGUUUAAGAAUGCCGAGAGGCAACUAGAAGGCCCUAGUACCU	0.401	0.0252		
UUAAUUAAUUAAUUGCAGUUUACAUGAGGAUCACCCAUGUAUAAGGAUAUCGUCAGGAAUACUGACGAGAAGGUAUACAUCUGC			0.019	0.0318
CGAUUUACUGAGGAUAUUGCAUCACCCGACUGAUAAGAAGGCAGAACAUGAGGAUCACCCAUGUGGGUACUCAC			0.0805	0.0911
AAAAAACAUGAGGAUCACCCAUGUGAGGAUAUGCAAAAAAAAAAAAAAAAAUAAAAAAGCAGAAGGCACAAAAA			0.0634	0.0862
GCUCGAUGUGCUGAAAACAUGAGGAUCACCCAUGUAAAUGGUCAGGAUAUUUACGUGCUUUAUGUAGAGAAGGGACCAUCGAGC	0.2	0.0309		
GUCGGAAACGACAAUGAUAGGACUGAGGAUAUACAUAAAUAAUCCUCUACAUGAGGAUCACCCAUGUAGAAGGCAGUCCUAUCU			0.019	0.0246
CCGAAUAUGCAGGAUAUCGUAUAGGAAACUAUACGAGAAGGGUAAACAUGAGGAUCACCCAUGUUCCUUAACGG			0.0208	0.0192
ACAUGAGGAUCACCCAUGUUCACAUAGGAUAUUGAUUAUAUUGGUUUUAGAAUAGUAAUUAACCUCAAGAAGGAUGCCAGAUCU	0.0137	0.0101		
UCCACUGCUGAGAAGGGAUACGUCUGGUUCGCAUCAGGAUAUCGAUACAGUGCAGCAUGAGGACAUGAGGAUCACCCAUGUGUC	0.0216	0.0193		
CUAAAUCAUGUAGGAUAUGCAUGGCGAAGCUACGCAGAAGGACAUGAGGAUCACCCAUGUCUCUCCGUCUGCGAACAGACGGAG			0.0196	0.104
CUGAGCUGAGGAUAUACAUGAGGAUCACCCAUGUGUUCCAGCUUGGGUACAGGCACAUGUAGAAGGCAGUUCGG			0.0551	0.0214
UUUUAACAUGAGGAUCACCCAUGUGAGGAUAUCGAAAUUUAUAUUAAUAUUUAUUUAUCGAGAAGGCACAUUUU			0.115	0.135
GCAUGAAAUGUGAGGAUAUACCUCUGGAUACAUAGGUAGAAGGCACAUGAGGAUCACCCAUGUCCUAAACAUGC			0.0347	0.0422
GCAGCACAGAUUUACAUGAGGAUCACCCAUGUCUAUUAAGAUGAGGAUAUGCUUCGAAUGAUGUUGCAGAAGGCAUUGUGCUGC	0.0109	0.0066		
GCGUAUUAGGUGUAGCUAGACAUUCAAGAAGGGUGAAGAACAUGAGGAUCACCCAUGUAGUUGGUACAGGAUAUUGAUUUACGC	0.897	0.176		
AAGUAGUGAGGAUAUACAUGGAUAUACAUUCAUGUGGACCUACAUGAGGAUCACCCAUGUAGAAGGCACUACUA			0.0426	0.0616
